Test results taken from ChEMBL document CHEMBL5303300, “EUbOPEN Chemogenomics Library - Multiplex” (2023).
Several values for one entry are separate records, joined by “and”; a condition that tells them apart may be missing. Equal entries are not always repeated.

Test system: Fibroblast
Assay: Multiplex assay against human fibroblast
Assay type: toxicity, cell-based
Conditions: number of replicates 2
Method in brief: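 Live cells were stained at seeding with Hoechst33342, BioTracker Green Microtubule Cytoskeleton Dye, MitoTracker Red and Annexin V Alexa Fluor 680, then imaged on a CQ1 microscope at 37°C and 5% CO2 after compound addition. CellPathfinder machine-learning gating split cells into Hoechst high-intensity objects or normal cells. Normal cells were split into healthy, pyknosed or fragmented nuclei, and pyknosed cells into mitotic or apoptotic. Tubulin, mitochondrial-mass and membrane-permeability phenotypes are per cents of healthy-nucleus cells.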

[1] = 12 h, 1 µM, compound concentration 1 uM
[2] = 12 h, 10 µM, compound concentration 10 uM
[3] = 24 h, 1 µM, compound concentration 1 uM
[4] = 24 h, 10 µM, compound concentration 10 uM
[5] = 48 h, 1 µM, compound concentration 1 uM
[6] = 48 h, 10 µM, compound concentration 10 uM

Structure (SMILES): CS(=O)(=O)c1ccc(C(=O)Nc2cc(F)cc(COc3cc(F)c(Br)cc3CN3CC[C@H](O)C3)c2)c(Cl)c1.O=CO
- Population Apoptotic (%) [1]: 46% and 47%
- Population Fragmented Nuclei (%) [1]: 17%
- Population Healthy Nuclei (%) [1]: 64% and 60%
- Population Hoechst High Intensity Objects (%) [1]: 0%
- Population Normal (%) [1]: 99%
- Population Pyknosed Nuclei (%) [1]: 18% and 26%
- Total Cell Count [1]: 269 and 200
- Population Apoptotic (%) [2]: 67% and 54%
- Population Fragmented Nuclei (%) [2]: 20% and 17%
- Population Hoechst High Intensity Objects (%) [2]: 0%
- Population Normal (%) [2]: 100%
- Population Pyknosed Nuclei (%) [2]: 49% and 35%
- Total Cell Count [2]: 234
- Population Apoptotic (%) [3]: 56% and 57%
- Population Fragmented Nuclei (%) [3]: 20% and 17%
- Population Healthy Nuclei (%) [3]: 65% and 63%
- Population Hoechst High Intensity Objects (%) [3]: 0%
- Population Normal (%) [3]: 100%
- Population Pyknosed Nuclei (%) [3]: 19%
- Total Cell Count [3]: 284 and 204
- Population Apoptotic (%) [4]: 88% and 75%
- Population Fragmented Nuclei (%) [4]: 11%
- Population Healthy Nuclei (%) [4]: 42% and 51%
- Population Hoechst High Intensity Objects (%) [4]: 0%
- Population Normal (%) [4]: 99% and 100%
- Population Pyknosed Nuclei (%) [4]: 44% and 36%
- Total Cell Count [4]: 134 and 230
- Population Apoptotic (%) [5]: 74% and 71%
- Population Fragmented Nuclei (%) [5]: 25%
- Population Healthy Nuclei (%) [5]: 66% and 65%
- Population Hoechst High Intensity Objects (%) [5]: 0%
- Population Normal (%) [5]: 100%
- Population Pyknosed Nuclei (%) [5]: 8%
- Total Cell Count [5]: 319 and 223
- Population Apoptotic (%) [6]: 93% and 90%
- Population Fragmented Nuclei (%) [6]: 18% and 10%
- Population Healthy Nuclei (%) [6]: 22% and 39%
- Population Hoechst High Intensity Objects (%) [6]: 0%
- Population Normal (%) [6]: 100% and 98%
- Population Pyknosed Nuclei (%) [6]: 58% and 50%
- Total Cell Count [6]: 102 and 177

Structure (SMILES): COc1ccccc1-c1cc(Nc2cccc(CS(N)(=O)=O)c2)ncn1
- Population Apoptotic (%) [1]: 36% and 33%
- Population Fragmented Nuclei (%) [1]: 4% and 7%
- Population Healthy Nuclei (%) [1]: 78% and 68%
- Population Hoechst High Intensity Objects (%) [1]: 0%
- Population Membrane Permeable-Phenotype (%) [1]: 8% and 2%
- Population Mitochondria Different-Phenotype (%) [1]: 1% and 0%
- Population Mitotic Cells (%) [1]: 63% and 66%
- Population Normal (%) [1]: 100% and 99%
- Population Pyknosed Nuclei (%) [1]: 16% and 24%
- Population Tubulin-Different-Phenotype (%) [1]: 13% and 7%
- Total Cell Count [1]: 202 and 230
- Population Apoptotic (%) [2]: 46% and 42%
- Population Fragmented Nuclei (%) [2]: 4% and 7%
- Population Healthy Nuclei (%) [2]: 77% and 71%
- Population Hoechst High Intensity Objects (%) [2]: 0%
- Population Membrane Permeable-Phenotype (%) [2]: 7% and 5%
- Population Mitochondria Different-Phenotype (%) [2]: 0% and 1%
- Population Mitotic Cells (%) [2]: 53% and 57%
- Population Normal (%) [2]: 100% and 99%
- Population Pyknosed Nuclei (%) [2]: 17% and 21%
- Population Tubulin-Different-Phenotype (%) [2]: 17% and 19%
- Total Cell Count [2]: 181 and 214
- Population Apoptotic (%) [3]: 41% and 49%
- Population Fragmented Nuclei (%) [3]: 6% and 10%
- Population Healthy Nuclei (%) [3]: 75% and 64%
- Population Hoechst High Intensity Objects (%) [3]: 0%
- Population Membrane Permeable-Phenotype (%) [3]: 5% and 7%
- Population Mitochondria Different-Phenotype (%) [3]: 2% and 0%
- Population Mitotic Cells (%) [3]: 58% and 50%
- Population Normal (%) [3]: 100% and 99%
- Population Pyknosed Nuclei (%) [3]: 18% and 25%
- Population Tubulin-Different-Phenotype (%) [3]: 15% and 12%
- Total Cell Count [3]: 194 and 245
- Population Apoptotic (%) [4]: 61% and 55%
- Population Fragmented Nuclei (%) [4]: 10% and 9%
- Population Healthy Nuclei (%) [4]: 76% and 68%
- Population Hoechst High Intensity Objects (%) [4]: 0%
- Population Membrane Permeable-Phenotype (%) [4]: 1%
- Population Mitochondria Different-Phenotype (%) [4]: 3% and 4%
- Population Mitotic Cells (%) [4]: 38% and 44%
- Population Normal (%) [4]: 100%
- Population Pyknosed Nuclei (%) [4]: 12% and 21%
- Population Tubulin-Different-Phenotype (%) [4]: 18% and 15%
- Total Cell Count [4]: 202 and 214
- Population Apoptotic (%) [5]: 66% and 56%
- Population Fragmented Nuclei (%) [5]: 5% and 14%
- Population Healthy Nuclei (%) [5]: 78% and 67%
- Population Hoechst High Intensity Objects (%) [5]: 0%
- Population Membrane Permeable-Phenotype (%) [5]: 4% and 6%
- Population Mitochondria Different-Phenotype (%) [5]: 0%
- Population Mitotic Cells (%) [5]: 33% and 43%
- Population Normal (%) [5]: 99%
- Population Pyknosed Nuclei (%) [5]: 15% and 18%
- Population Tubulin-Different-Phenotype (%) [5]: 8% and 5%
- Total Cell Count [5]: 192 and 250
- Population Apoptotic (%) [6]: 78% and 80%
- Population Fragmented Nuclei (%) [6]: 9%
- Population Healthy Nuclei (%) [6]: 83% and 74%
- Population Hoechst High Intensity Objects (%) [6]: 0%
- Population Membrane Permeable-Phenotype (%) [6]: 3% and 9%
- Population Mitochondria Different-Phenotype (%) [6]: 1%
- Population Mitotic Cells (%) [6]: 21% and 20%
- Population Normal (%) [6]: 100%
- Population Pyknosed Nuclei (%) [6]: 6% and 16%
- Population Tubulin-Different-Phenotype (%) [6]: 16% and 26%
- Total Cell Count [6]: 203 and 209
